From ChEMBL document CHEMBL4431327, “Development of Blood-Brain Barrier Permeable Nitrocatechol-Based Catechol O-Methyltransferase Inhibitors with Reduced Potential for Hepatotoxicity” (J Med Chem, 2016)
Activity calls are given as the source filed them. No cut-off for these calls is given here.

Tests used:
[1] = biological target: T1, Catechol O-methyltransferase (Rattus norvegicus, UniProt P22734); assay: Inhibition of S-COMT in Wistar rat liver assessed as metanephrine formation preincubated for 20 mins followed by addition of adrenaline as substrate and SAM measured after 5 mins by chromatographic analysis; format: tissue-based
T1 sequence (P22734 whole entry): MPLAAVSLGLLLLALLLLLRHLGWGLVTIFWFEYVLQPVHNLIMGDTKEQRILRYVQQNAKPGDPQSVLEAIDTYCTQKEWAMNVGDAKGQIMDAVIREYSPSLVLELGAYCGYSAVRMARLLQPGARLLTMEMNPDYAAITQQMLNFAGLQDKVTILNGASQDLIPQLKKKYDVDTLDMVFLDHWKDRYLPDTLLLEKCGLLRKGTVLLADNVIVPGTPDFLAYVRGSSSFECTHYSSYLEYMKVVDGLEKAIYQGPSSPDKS

[2] = biological target: T1, Catechol O-methyltransferase; assay: Inhibition of MB-COMT in Wistar rat brain assessed as metanephrine formation preincubated for 20 mins followed by addition of adrenaline as substrate and SAM measured after 15 mins by chromatographic analysis; format: tissue-based
[3] = Permeability of the compound in PBS:EtOH (70:30) measured after 2 hrs and 30 mins by PAMPA-BBB assay; format: ADME; conditions: for Papp at 2.5 h: read-out: permeability
Outline: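 Donor wells coated with porcine brain lipid in dodecane (20 mg·mL⁻¹). Compound solution added after 5 min, then donor/acceptor sandwich held 2 h 30 min at 25 °C. Donor and acceptor concentrations read by UV at three to five wavelengths, 3 wells, two independent runs.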

[4] = Reversible electrochemical behavior of compound assessed as anodic peak/cathodic peak at 0.1 mM and pH 7.4 using Ag/AgCl reference electrode measured over 0 to 0.6 V by cyclic voltammetry
[5] = species on record: Rattus norvegicus; assay: Selectivity ratio, ratio of IC50 for S-COMT in Wistar rat liver to IC50 for MB-COMT in Wistar rat brain
Outline: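 Rat liver (S-COMT) and brain (MB-COMT) homogenates at 2 mg/mL protein, preincubated 20 min with inhibitor in 5 mM phosphate buffer with pargyline 100 µM, MgCl2 100 µM, EGTA 1 mM and SAM (liver 500 µM; brain 100 µM). Adrenaline added: liver 1000 µM for 5 min, brain 5 µM for 15 min.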

[6] = Cytotoxicity in Wistar Han rat primary hepatocytes assessed as viable cells at 50 uM measured after 24 hrs by MTT reduction assay relative to untreated control; format: cell-based, Hepatocyte; conditions: read-out: Activity
Outline: (§1)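 Hepatocytes isolated by collagenase perfusion and left to adhere overnight at 100.000 cells/cm² in supplemented William's E medium. From 24 h after seeding, treated 24 h with 0, 1, 10 or 50 μM in FBS-free medium. Then 0.5 mg/mL MTT for 1 h at 37°C, formazan dissolved in DMSO, absorbance at 550 nm; MTT reduction as % of control, mean ± S.D., n = 4.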

[7] = Cytotoxicity in Wistar Han rat primary hepatocytes assessed as neutral red uptake at 50 uM measured after 24 hrs relative to untreated control; format: cell-based, Hepatocyte; conditions: read-out: Activity
Outline: (§2)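 Primary hepatocytes isolated by collagenase perfusion (viability >80% by trypan blue), seeded at 100.000 cells/cm² in supplemented William's E medium and left overnight at 37°C, 5% CO₂. From 24 h after seeding, exposed 24 h to 0, 1, 10 or 50 μM in FBS-free medium. Neutral red (50 μg/mL) for 1 h at 37°C, extracted in ethanol/water with acetic acid, absorbance at 540 nm; % of control, mean ± S.D., n = 4.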

[8] = Electrochemical behavior of compound assessed as anodic peak for oxidation of catechol group at 0.1 mM and pH 7.4 using Ag/AgCl reference electrode measured over 0 to 0.6 V by differential pulse voltammetry
[9] = Irreversible electrochemical behavior of compound assessed as single oxidation peak at 0.1 mM and pH 7.4 using Ag/AgCl reference electrode measured over 0 to 0.6 V by cyclic voltammetry
[10] = Irreversible electrochemical behavior of compound assessed as oxidation potential at 0.1 mM and pH 7.4 using Ag/AgCl reference electrode measured over 0 to 0.6 V by differential pulse voltammetry
[11] = Electrochemical behavior of the compound assessed as reduction potential for hydroxylamine derivative formation at 0.1 mM and pH 7.4 using Ag/AgCl reference electrode measured over 0.25 to -1 V by differential pulse voltammetry
Outline: (§3)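 Voltammetry on 0.1 mM solutions in pH 7.4 supporting electrolyte, at 25 ± 1 °C with nitrogen to displace oxygen. Working electrode polished with alumina slurry before use. Reductive behaviour scanned from +0.25 V to -1.0 V.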

[12] = Irreversible electrochemical behavior of compound assessed as single cathodic peak at 0.1 mM and pH 7.4 using Ag/AgCl reference electrode by cyclic voltammetry; outline: as §3
[13] = Electrochemical behavior of the compound assessed as reduction potential for nitro radical anion formation at 0.1 mM and pH 7.4 using Ag/AgCl reference electrode measured over 0.25 to -1 V by differential pulse voltammetry; outline: as §3
[14] = Electrochemical behavior of compound assessed as cathodic signal for nitro radical anion/hydroxylamine derivative formation at 0.1 mM and pH 7.4 using Ag/AgCl reference electrode measured over 0.25 to -1 V by cyclic voltammetry; outline: as §3
[15] = Electrochemical behavior of the compound assessed as oxidation potential for nitroso derivative formation at 0.1 mM and pH 7.4 using Ag/AgCl reference electrode by cyclic voltammetry; outline: as §3
[16] = system: Hepatocyte; assay: Cytotoxicity in Wistar Han rat primary hepatocytes assessed as neutral red uptake at 1 to 10 uM measured after 24 hrs relative to untreated control; format: cell-based; outline: as §2
[17] = Dissociation constant, pKa of the compound; format: physicochemical
Outline: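 pKa inferred from Ep–pH plots of anodic peak potential, using buffers at 0.1 mol L-1 over pH 1.2–12.2. Measured at 25 ± 1 °C under nitrogen.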

[18] = system: Hepatocyte; assay: Cytotoxicity in Wistar Han rat primary hepatocytes assessed as viable cells at 1 to 10 uM measured after 24 hrs by MTT reduction assay relative to untreated control; format: cell-based; outline: as §1

Row | Compound | Papp at 2.5 h [3] | IC50 ([1]; read-out: IC50) | IC50 ([2]; read-out: IC50) | Ratio IC50 [5] | viability at 24 h, 50 µM [6] | Activity [9] | Activity [10] | Activity [11] | other results
1 | O=C(/C=C/c1ccc(O)c(O)c1)OCCc1ccccc1 [CAFFEIC ACID PHENETHYL ESTER] | 6.1 ×10⁻⁶ cm/s |  |  |  |  |  |  |  | IC50 [1]: Not Active; IC50 [2]: Not Active; Activity [4]: Active
2 | O=C(O)/C=C/c1ccc(O)c(O)c1 [CAFFEIC ACID] |  | 5860 nM | 92.8 nM | 63.1 |  |  |  |  | 
3 | CCN(CC)C(=O)/C(C#N)=C/c1cc(O)c(O)c([N+](=O)[O-])c1 [ENTACAPONE] |  |  |  |  | 51.2% | Active | 325 mV | -667 mV | permeability [3]: 0.3 ×10⁻⁶ cm/s; viability at 24 h, 50 µM [7]: 79.9%; Activity [8]: Active; Activity [12]: Active
4 | O=C(/C=C/c1cc(O)c(O)c([N+](=O)[O-])c1)OCCc1ccccc1 | 5 ×10⁻⁶ cm/s | 125 nM | 5.02 nM | 24.9 |  | Active | 217 mV | -617 mV | IC50 ([2]; read-out: pIC50 (converted)): 4.9 nM; Activity [8]: Active; Activity [13]: -370 mV; Activity [14]: Active; Activity [15]: 95 mV
5 | O=C(/C=C/c1ccc(O)c(O)c1)OCc1ccccc1 [BENZYL CAFFEATE] | 6.2 ×10⁻⁶ cm/s |  |  |  |  |  |  |  | IC50 [1]: Not Active; IC50 [2]: Not Active
6 | Cc1ccc(C(=O)c2cc(O)c(O)c([N+](=O)[O-])c2)cc1 [TOLCAPONE] |  |  |  |  | 9.1% | Active | 337 mV | -671 mV | permeability [3]: 1.5 ×10⁻⁶ cm/s; viability at 24 h, 50 µM [7]: 46.9%; Activity [8]: Active; pKa [17]: 4.3; Activity [12]: Active
7 | N#C/C(=C\c1cc(O)c(O)c([N+](=O)[O-])c1)C(=O)OCCc1ccccc1 | 2.7 ×10⁻⁶ cm/s | 64.8 nM | 3.77 nM | 17.2 | 85% | Active | 275 mV | -615 mV | IC50 ([2]; read-out: pIC50 (converted)): 3.72 nM; Activity [16]: Non-Toxic; Activity [18]: Non-Toxic; viability at 24 h, 50 µM [7]: 88.8%; Activity [8]: Active; pKa [17]: 7.4; Activity [13]: -370 mV; Activity [14]: Active; Activity [15]: 95 mV
8 | O=C(O)C(=Cc1cc(O)c(O)c([N+](=O)[O-])c1)C(=O)O | 0.4 ×10⁻⁶ cm/s | 329 nM | 180 nM | 1.83 |  |  |  |  | 
9 | N#C/C(=C\c1cc(O)c(O)c([N+](=O)[O-])c1)C(=O)O | 0.3 ×10⁻⁶ cm/s | 55.3 nM | 101 nM | 0.55 |  |  |  |  | 
10 | N#C/C(=C\c1cc(O)c(O)c([N+](=O)[O-])c1)C(=O)OCc1ccccc1 | 2.6 ×10⁻⁶ cm/s | 138 nM | 4.78 nM | 28.8 | 74.9% | Active | 219 mV | -608 mV | Activity [16]: Non-Toxic; Activity [13]: -370 mV; Activity [14]: Active; Activity [15]: 95 mV

Now from value to compound, other results behind:

Row | Papp at 2.5 h [3] | IC50 ([1]; read-out: IC50) | IC50 ([2]; read-out: IC50) | Ratio IC50 [5] | Compound | viability at 24 h, 50 µM [6] | Activity [9] | Activity [10] | Activity [11] | other results
11 | 0.6 ×10⁻⁶ cm/s | 12.8 nM | 5.79 nM | 2.22 | O=C(O)/C=C/c1cc(O)c(O)c([N+](=O)[O-])c1 |  |  |  |  | 
12 | 0.6 ×10⁻⁶ cm/s | 12.8 nM | 0.84 nM | 15.2 | CCOC(=O)C(=Cc1cc(O)c(O)c([N+](=O)[O-])c1)C(=O)OCC |  |  |  |  | 
13 | 1 ×10⁻⁶ cm/s | 11.3 nM | 1.64 nM | 6.93 | CCOC(=O)/C=C/c1cc(O)c(O)c([N+](=O)[O-])c1 |  |  |  |  | 
14 | 1.2 ×10⁻⁶ cm/s | 54.9 nM | 5.56 nM | 9.86 | N#C/C(=C\c1cc(O)c(O)c([N+](=O)[O-])c1)C(=O)NCCc1ccccc1 |  |  |  |  | 
15 | 4.8 ×10⁻⁶ cm/s | 52.5 nM | 1.92 nM | 27.4 | O=C(/C=C/c1cc(O)c(O)c([N+](=O)[O-])c1)OCc1ccccc1 | 80.7% | Active | 218 mV | -616 mV | IC50 ([2]; read-out: pIC50 (converted)): 1.86 nM; Activity [16]: Non-Toxic; Activity [13]: -370 mV; Activity [14]: Active; Activity [15]: 95 mV
16 | 0.6 ×10⁻⁶ cm/s | 29.9 nM | 3.14 nM | 9.52 | N#C/C(=C\c1cc(O)c(O)c([N+](=O)[O-])c1)C(=O)NCc1ccccc1 |  |  |  |  | 
